Calls of active or inactive are those of the source. The calls are words filed in the database; no cut-off is given here.
What was measured:
[1] = biological target: Neurogenic locus notch homolog protein 1 (Mus musculus, UniProt Q01705); assay: Inhibition of recombinant mouse N-terminal FLAG-tagged Notch1 (1704 to 2531 residues) expressed in human LS174T cells assessed as reduction in doxycycline-induced NICD expression after 12 hrs by Bright-Glo luciferase reporter gene assay; type: cell-based
Chain of Neurogenic locus notch homolog protein 1 (Q01705 whole entry, the tested form may be a part): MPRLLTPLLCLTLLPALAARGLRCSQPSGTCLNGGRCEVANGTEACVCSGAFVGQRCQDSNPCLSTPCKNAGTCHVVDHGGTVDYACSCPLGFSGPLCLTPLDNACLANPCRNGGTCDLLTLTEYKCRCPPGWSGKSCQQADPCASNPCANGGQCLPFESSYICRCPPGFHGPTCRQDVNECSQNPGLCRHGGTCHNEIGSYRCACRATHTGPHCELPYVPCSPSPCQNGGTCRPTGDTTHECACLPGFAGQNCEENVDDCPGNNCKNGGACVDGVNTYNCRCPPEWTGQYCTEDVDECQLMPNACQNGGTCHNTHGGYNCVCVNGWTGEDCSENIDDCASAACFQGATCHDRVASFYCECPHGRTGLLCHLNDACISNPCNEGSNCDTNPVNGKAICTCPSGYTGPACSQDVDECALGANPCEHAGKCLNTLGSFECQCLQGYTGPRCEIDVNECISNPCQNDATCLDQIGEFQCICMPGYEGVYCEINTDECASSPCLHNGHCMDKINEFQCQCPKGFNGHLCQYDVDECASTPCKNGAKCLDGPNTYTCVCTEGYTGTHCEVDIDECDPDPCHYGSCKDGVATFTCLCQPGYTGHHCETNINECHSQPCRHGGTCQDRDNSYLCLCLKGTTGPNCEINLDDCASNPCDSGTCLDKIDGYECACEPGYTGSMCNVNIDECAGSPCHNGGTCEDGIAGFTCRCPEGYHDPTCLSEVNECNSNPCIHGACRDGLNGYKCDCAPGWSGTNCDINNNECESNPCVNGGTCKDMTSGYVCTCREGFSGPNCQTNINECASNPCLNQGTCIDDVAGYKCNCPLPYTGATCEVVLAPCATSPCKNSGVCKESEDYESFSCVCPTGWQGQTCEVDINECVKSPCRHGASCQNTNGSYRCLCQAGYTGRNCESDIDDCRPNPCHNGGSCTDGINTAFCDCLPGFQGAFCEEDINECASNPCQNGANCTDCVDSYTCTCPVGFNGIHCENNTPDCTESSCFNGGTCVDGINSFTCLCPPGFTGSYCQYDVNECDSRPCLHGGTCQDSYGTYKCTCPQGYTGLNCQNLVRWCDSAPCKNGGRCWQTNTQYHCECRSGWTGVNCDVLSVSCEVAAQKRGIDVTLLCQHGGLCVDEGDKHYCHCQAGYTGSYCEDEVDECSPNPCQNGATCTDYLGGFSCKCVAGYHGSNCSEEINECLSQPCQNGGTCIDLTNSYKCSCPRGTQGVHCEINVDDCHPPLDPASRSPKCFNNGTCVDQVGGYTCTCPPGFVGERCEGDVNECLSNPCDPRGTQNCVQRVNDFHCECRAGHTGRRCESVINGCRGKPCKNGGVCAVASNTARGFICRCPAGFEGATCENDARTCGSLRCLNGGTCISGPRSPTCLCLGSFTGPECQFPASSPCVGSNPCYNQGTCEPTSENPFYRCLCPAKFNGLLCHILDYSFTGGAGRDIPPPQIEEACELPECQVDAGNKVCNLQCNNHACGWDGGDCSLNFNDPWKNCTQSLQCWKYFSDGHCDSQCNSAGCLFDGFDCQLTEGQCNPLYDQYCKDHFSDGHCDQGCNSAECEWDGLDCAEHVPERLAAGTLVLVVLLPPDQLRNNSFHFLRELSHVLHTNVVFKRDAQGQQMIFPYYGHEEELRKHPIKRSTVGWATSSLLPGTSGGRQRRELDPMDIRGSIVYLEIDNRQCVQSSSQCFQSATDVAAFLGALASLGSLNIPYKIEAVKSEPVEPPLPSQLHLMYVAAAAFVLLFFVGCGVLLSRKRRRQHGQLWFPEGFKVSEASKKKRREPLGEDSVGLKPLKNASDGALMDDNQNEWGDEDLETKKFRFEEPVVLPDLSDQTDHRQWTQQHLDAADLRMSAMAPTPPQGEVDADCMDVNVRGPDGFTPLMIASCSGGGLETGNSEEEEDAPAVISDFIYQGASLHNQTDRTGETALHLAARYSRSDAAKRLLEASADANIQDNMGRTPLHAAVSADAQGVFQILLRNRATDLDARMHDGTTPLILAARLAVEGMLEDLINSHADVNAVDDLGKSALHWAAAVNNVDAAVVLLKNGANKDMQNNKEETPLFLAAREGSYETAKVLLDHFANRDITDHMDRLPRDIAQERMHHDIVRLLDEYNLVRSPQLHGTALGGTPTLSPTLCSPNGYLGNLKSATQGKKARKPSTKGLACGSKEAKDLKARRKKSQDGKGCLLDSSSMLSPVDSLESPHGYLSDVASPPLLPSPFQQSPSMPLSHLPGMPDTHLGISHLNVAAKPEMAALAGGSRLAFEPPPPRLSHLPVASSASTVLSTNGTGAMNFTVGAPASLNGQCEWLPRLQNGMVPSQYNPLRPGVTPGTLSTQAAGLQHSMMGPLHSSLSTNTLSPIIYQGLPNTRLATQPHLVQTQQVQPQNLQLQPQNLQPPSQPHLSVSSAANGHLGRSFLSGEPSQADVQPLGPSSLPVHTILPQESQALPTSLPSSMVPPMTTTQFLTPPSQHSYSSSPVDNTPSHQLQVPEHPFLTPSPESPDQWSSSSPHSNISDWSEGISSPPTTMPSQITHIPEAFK
Summary of the method: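 LS174T cells stably carrying a luciferase reporter under 12× RBP-J sites (β-globin promoter), 2 × 10^4 per well. After 12 h, doxycycline 50 ng/mL for 12 h induced Notch1(1704–2531). Then dox-free medium with compound, 0.1% DMSO, 12 h at 37 °C. Read by Bright-Glo luminescence, n = 3, with parallel FMCA viability.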

HPBALL [2] = assay: Down regulation of Notch1 expression in human HPBALL cells at 0.5 uM after 12 hrs in presence of proteasome inhibitor MG132 by Western blot analysis; type: functional, cell-based
Summary of the method: (§1)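 HPB-ALL cells at 1 × 10^6 per 6 cm dish, treated 12 h at 37 °C with compound plus proteasome inhibitor MG132 (18.5 μM). Lysates blotted on PVDF, probed for cleaved Notch1 (Val1744)/NICD with β-actin loading control, ECL detection.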

[3] = biological target: Neurogenic locus notch homolog protein 1 (Mus musculus) (UniProt Q01705); assay: Inhibition of doxycycline-induced recombinant mouse N-terminal FLAG-tagged Notch1 (1704 to 2531 residues) activation expressed in human LS174T cells assessed as reduction in Hes5 level at 0.05 to 0.3 uM after 12 hrs by Western blot analysis; type: cell-based
Chain of Neurogenic locus notch homolog protein 1 (Mus musculus) (Q01705 whole entry, the tested form may be a part): as above
Summary of the method: (§2)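 LS174T Notch assay cells at 1 × 10^6 per 6 cm dish, 12 h at 37 °C, then doxycycline 50 ng/mL for 12 h to induce FLAG-Notch1(1704–2531). Switched to fresh medium with compound for 12 h. Lysates probed by western blot with anti-FLAG, anti-cleaved Notch1 (Val1744), anti-HES1 or anti-HES5, β-actin control.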

[4] = biological target: Neurogenic locus notch homolog protein 1 (Mus musculus) (UniProt Q01705); assay: Inhibition of doxycycline-induced recombinant mouse N-terminal FLAG-tagged Notch1 (1704 to 2531 residues) activation expressed in human LS174T cells assessed as reduction in Hes1 level at 0.05 to 0.3 uM after 12 hrs by Western blot analysis; type: cell-based; summary of the method: as §2
HPBALL [5] = assay: Cytotoxicity against human HPBALL cells after 72 hrs by alamar blue dye based fluorescence assay; type: functional, cell-based
Summary of the method: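 HPB-ALL T-ALL cells at 1 × 10^4 per well in RPMI-1640 with 10% FBS and penicillin/streptomycin. Compound added at seeding over a concentration range; 72 h at 37 °C. AlamarBlue then added for 4 h and fluorescence read to give viability.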

[6] = biological target: Neurogenic locus notch homolog protein 1 (Homo sapiens) (UniProt P46531); assay: Inhibition of Notch1 in human HPBALL cells assessed as reduction in NICD expression at 0.5 uM after 12 hrs in presence of proteasome inhibitor MG132 by Western blot analysis; type: cell-based; summary of the method: as §1
Chain of Neurogenic locus notch homolog protein 1 (Homo sapiens) (P46531 whole entry, the tested form may be a part): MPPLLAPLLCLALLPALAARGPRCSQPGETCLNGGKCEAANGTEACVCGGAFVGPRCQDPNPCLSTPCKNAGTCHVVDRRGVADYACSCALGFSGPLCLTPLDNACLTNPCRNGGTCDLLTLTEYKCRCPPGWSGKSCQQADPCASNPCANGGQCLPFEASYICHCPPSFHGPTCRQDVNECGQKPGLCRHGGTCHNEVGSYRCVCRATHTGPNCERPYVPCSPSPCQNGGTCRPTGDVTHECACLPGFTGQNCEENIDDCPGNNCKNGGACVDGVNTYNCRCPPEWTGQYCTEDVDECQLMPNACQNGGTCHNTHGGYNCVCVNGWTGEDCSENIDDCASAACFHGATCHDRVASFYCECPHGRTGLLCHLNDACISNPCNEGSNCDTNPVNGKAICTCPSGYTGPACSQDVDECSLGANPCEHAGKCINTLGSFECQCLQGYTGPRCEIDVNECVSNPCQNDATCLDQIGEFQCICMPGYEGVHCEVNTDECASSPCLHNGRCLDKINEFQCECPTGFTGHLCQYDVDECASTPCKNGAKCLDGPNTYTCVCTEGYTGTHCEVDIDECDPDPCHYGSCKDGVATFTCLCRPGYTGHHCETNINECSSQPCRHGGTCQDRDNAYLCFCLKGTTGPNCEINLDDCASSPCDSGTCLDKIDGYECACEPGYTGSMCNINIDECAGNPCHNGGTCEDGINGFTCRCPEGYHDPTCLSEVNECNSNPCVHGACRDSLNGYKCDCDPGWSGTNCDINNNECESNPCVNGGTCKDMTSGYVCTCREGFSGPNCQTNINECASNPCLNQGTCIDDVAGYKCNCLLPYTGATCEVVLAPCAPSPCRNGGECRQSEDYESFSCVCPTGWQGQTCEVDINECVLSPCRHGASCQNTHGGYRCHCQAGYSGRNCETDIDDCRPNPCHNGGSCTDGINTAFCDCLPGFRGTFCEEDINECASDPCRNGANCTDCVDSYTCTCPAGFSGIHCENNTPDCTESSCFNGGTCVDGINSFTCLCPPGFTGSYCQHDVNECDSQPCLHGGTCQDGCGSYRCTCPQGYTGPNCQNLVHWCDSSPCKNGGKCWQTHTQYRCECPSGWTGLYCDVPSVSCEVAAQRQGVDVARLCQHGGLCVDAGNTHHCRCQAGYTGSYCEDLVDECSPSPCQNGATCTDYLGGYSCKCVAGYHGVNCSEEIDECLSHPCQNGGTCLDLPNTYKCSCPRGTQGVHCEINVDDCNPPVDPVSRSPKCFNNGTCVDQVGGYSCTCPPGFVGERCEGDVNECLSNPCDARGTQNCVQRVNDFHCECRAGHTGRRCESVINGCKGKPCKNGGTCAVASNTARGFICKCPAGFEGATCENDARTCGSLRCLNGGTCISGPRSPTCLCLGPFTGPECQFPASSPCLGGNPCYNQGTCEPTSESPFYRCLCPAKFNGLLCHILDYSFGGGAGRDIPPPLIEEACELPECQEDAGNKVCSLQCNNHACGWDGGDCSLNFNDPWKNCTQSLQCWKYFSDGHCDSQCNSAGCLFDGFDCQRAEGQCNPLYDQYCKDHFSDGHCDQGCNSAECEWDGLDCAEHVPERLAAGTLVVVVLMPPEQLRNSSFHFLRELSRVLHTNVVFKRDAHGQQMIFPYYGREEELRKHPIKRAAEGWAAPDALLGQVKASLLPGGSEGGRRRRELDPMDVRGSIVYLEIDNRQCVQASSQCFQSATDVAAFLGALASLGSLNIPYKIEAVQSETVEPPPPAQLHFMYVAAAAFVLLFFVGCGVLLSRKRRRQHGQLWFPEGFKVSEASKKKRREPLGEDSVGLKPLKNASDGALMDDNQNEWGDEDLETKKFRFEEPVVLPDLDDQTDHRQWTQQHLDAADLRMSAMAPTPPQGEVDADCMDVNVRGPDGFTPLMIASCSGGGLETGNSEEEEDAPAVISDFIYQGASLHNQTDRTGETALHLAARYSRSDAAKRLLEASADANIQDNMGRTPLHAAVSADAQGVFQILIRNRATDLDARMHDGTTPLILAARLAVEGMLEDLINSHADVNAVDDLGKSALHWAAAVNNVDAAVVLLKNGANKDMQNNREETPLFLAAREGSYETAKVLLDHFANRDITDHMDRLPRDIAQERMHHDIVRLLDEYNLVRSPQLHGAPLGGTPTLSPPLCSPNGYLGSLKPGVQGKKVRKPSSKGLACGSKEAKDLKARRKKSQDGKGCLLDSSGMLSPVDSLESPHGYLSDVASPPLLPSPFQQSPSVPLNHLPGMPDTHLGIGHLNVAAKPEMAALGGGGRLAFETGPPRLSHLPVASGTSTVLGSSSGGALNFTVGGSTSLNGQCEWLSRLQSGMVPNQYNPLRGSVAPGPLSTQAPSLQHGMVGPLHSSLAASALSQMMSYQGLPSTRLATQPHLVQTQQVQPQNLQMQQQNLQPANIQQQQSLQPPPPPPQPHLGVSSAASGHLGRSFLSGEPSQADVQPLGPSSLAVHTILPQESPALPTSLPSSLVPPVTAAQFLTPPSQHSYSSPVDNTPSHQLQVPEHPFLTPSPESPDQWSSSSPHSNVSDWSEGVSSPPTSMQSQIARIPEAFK

HPBALL [7] = assay: Effect on Notch1 mRNA expression in human HPBALL cells at 0.1 to 0.5 uM measured after 12 hrs; type: functional, cell-based
[8] = biological target: Neurogenic locus notch homolog protein 1 (Mus musculus) (UniProt Q01705); assay: Inhibition of doxycycline-induced recombinant mouse N-terminal FLAG-tagged Notch1 (1704 to 2531 residues) activation expressed in human LS174T cells assessed as reduction in NCID expression after 12 hrs by Western blot analysis; type: cell-based; summary of the method: as §2
LS174T = assay: Inhibition of doxycycline-induced Notch1 (1704 to 2531 residues) expression in human LS174T cells after 12 hrs by Western blot analysis; type: functional, cell-based; summary of the method: as §2
HEK293 = assay: Cytotoxicity against HEK293 cells after 72 hrs by fluorescence assay; type: cell-based; settings: Homo sapiens, HEK293, 72 h
Summary of the method: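 HEK293 cells at 1 × 10^4 per well in DMEM with 10% FBS and penicillin/streptomycin. Pre-incubated 24 h at 37 °C, then medium replaced with fresh medium holding a range of compound concentrations. Exposed 72 h; medium removed and proliferation read by fluorometric microculture cytotoxicity assay (FMCA).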

[9] = biological target: Neurogenic locus notch homolog protein 1 (Homo sapiens) (UniProt P46531); assay: Inhibition of Notch1 in human HPBALL cells assessed as reduction in NICD expression after 72 hrs by Western blot analysis; type: cell-based
Summary of the method: (§3)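 HPB-ALL cells at 5 × 10^5 per 6 cm dish in RPMI-1640/10% FBS containing a range of compound concentrations, 72 h at 37 °C. Lysates run on SDS-PAGE and PVDF; probed with anti-HES1 or anti-cleaved Notch1 (Val1744) for NICD, β-actin control, ECL read-out.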

[10] = biological target: Neurogenic locus notch homolog protein 1 (Homo sapiens) (UniProt P46531); assay: Inhibition of Notch1 in human HPBALL cells assessed as reduction in HES1 expression after 72 hrs by Western blot analysis; type: cell-based; summary of the method: as §3
HPBALL [11] = assay: Down regulation of Notch1 expression in human HPBALL cells at 0.5 uM after 12 hrs by Western blot analysis; type: functional, cell-based
[12] = biological target: Neurogenic locus notch homolog protein 1 (Homo sapiens) (UniProt P46531); assay: Inhibition of Notch1 in human HPBALL cells assessed as reduction in NICD expression at 0.5 uM after 12 hrs by Western blot analysis; type: cell-based
[13] = biological target: Neurogenic locus notch homolog protein 1 (Mus musculus) (UniProt Q01705); assay: Inhibition of doxycycline-induced recombinant mouse N-terminal FLAG-tagged Notch1 (1704 to 2531 residues) activation expressed in human LS174T cells assessed as reduction in NCID expression at 0.5 uM after 12 hrs in presence of proteasome inhibitor MG132 by Western blot analysis; type: cell-based

In the case of `CO[C@@H]1C[C@H](O[C@H]2CC[C@@]3(C)[C@H](CC[C@@H]4[C@@H]3CC[C@]3(C)[C@@H](C5=CC(=O)OC5)[C@@H](OC(C)=O)C[C@]43O)C2)O[C@H](C)[C@@H]1O`, the IC50 ([1]; read-out: IC50) is reported as 2700 nM.

`C[C@]12CC[C@H](O)C[C@H]1CC[C@@H]1[C@@H]2CC[C@]2(C)[C@@H](C3=CC(=O)OC3)CC[C@]12O` [DIGITOXIGENIN] was tested, and the IC50 ([1]; ls174t) was “Not Active”.

`CO[C@@H]1C[C@H](O[C@H]2CC[C@@]3(C)[C@H](CC[C@@H]4[C@@H]3CC[C@]3(C)C(C5=CC(=O)OC5)=CC[C@]43O)C2)O[C@H](C)[C@@H]1O` was tested, and the IC50 ([1]; ls174t) was “Not Active”.

`CO[C@H]1C[C@H](O[C@H]2CC[C@@]3(C)[C@H](CC[C@@H]4[C@@H]3CC[C@]3(C)[C@@H](C5=CC(=O)OC5)[C@@H](O)C[C@]43O)C2)O[C@@H](C)[C@@H]1O` gave an IC50 ([1]; read-out: IC50) of 2500 nM.

With `CO[C@H]1C[C@H](O[C@H]2CC[C@@]3(C)[C@H](CC[C@@H]4[C@@H]3CC[C@]3(C)[C@@H](C5=CC(=O)OC5)CC[C@]43O)C2)O[C@@H](O)[C@@H]1O` the IC50 ([1]; read-out: IC50) was 2700 nM.

In the case of `CO[C@H]1C[C@H](O[C@H]2CC[C@@]3(C)[C@H](CC[C@@H]4[C@@H]3CC[C@]3(C)[C@@H](C5=CC(=O)OC5)[C@@H](OC(C)=O)C[C@]43O)C2)O[C@@H](C)[C@@H]1O` [OLEANDRIN], the Activity (HPBALL [2]) is reported as “Active”, the inhibition [3] is reported as “Active” and the inhibition [4] is reported as “Active”. For the same compound, the IC50 ([1]; read-out: IC50) was 120 nM, the IC50 (HPBALL [5]) was 14 nM and the inhibition [6] was “inactive”. The Activity (HPBALL [7]) was “inactive”, the inhibition [8] was “Dose-dependent effect” and the inhibition (LS174T) was “Dose-dependent effect”. The IC50 (HEK293) was 28 nM, the inhibition [9] was “Dose-dependent effect” and the inhibition [10] was “Dose-dependent effect”. The Activity (HPBALL [11]) was “Active”, the inhibition [12] was “Active” and the inhibition [13] was “inactive”.

With `CO[C@@H]1C[C@H](O[C@H]2CC[C@@]3(C)[C@H](CC[C@@H]4[C@@H]3CC[C@]3(C)[C@@H](C5=CC(=O)OC5)CC[C@]43O)C2)O[C@H](C)[C@@H]1O` the IC50 ([1]; read-out: IC50) was 4200 nM.

In the case of `CO[C@@H]1C[C@H](O[C@H]2CC[C@@]3(C)[C@H](CC[C@]4(O)[C@@H]3CC[C@]3(C)[C@@H](C5=CC(=O)OC5)CC[C@@]34O)C2)O[C@H](C)[C@@H]1O`, the IC50 ([1]; ls174t) is reported as “Not Active”.

Reference: ChEMBL document CHEMBL4251745, “The Notch Inhibitors Isolated from Nerium indicum” (J Nat Prod, 2018)
